# Measurements reported in ChEMBL document CHEMBL1275560, “Serial daptomycin selection generates daptomycin-nonsusceptible Staphylococcus aureus strains with a heterogeneous vancomycin-intermediate phenotype” (2008).
# The source made the active and inactive calls. The rule behind the calls is not given here.
# How the values were obtained:
# Staphylococcus aureus [1] = assay: Antimicrobial activity against methicillin-resistant Staphylococcus aureus N315DeltaIP by Etest method; format: functional
# In short: (§1)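 Etest MICs on Mueller-Hinton agar, run per manufacturer. Fosfomycin plates carried 25 µg/ml glucose-6-phosphate. Daptomycin Etest was also done with 200 µM GdCl3 in agar. Daptomycin MICs were read at 24 h and again at 48 h to capture slowly growing resistant subpopulations.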
# Staphylococcus aureus [2] = assay: Antimicrobial activity against Staphylococcus aureus 10*3d1 by Etest method; format: functional
# In short: (§2)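 MICs read by Etest on Mueller-Hinton agar, following the manufacturer's method. Agents tested were daptomycin, vancomycin, teicoplanin, linezolid, oxacillin, imipenem, bacitracin, fosfomycin and colistin. For fosfomycin the agar carried 25 µg/ml D-glucose-6-phosphate. The daptomycin Etest was also run with 200 µM gadolinium(III) chloride in the agar. Daptomycin MICs were read at both 24 h and 48 h.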
# Staphylococcus aureus [3] = assay: Antimicrobial activity against Staphylococcus aureus 10*3d1-10 by Etest method; format: functional; in short: as §2
# Staphylococcus aureus [4] = assay: Antimicrobial activity against methicillin-resistant Staphylococcus aureus N315DeltaIP heteroresistant subpopulations by Etest method; format: functional; in short: as §1
# Staphylococcus aureus [5] = assay: Antimicrobial activity against methicillin-resistant Staphylococcus aureus N315DeltaIP by Etest method in presence of 200 uM GdCl3
# Staphylococcus aureus [6] = assay: Antimicrobial activity against methicillin-resistant Staphylococcus aureus 10*3d1 by Etest method in presence of 200 uM GdCl3; format: functional
# In short: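 Etest on Mueller-Hinton agar containing gadolinium(III) chloride at 200 µM, used as a mechanosensitive channel (MscL) blocker; MICs read at 24 h and also at 48 h so a slowly growing resistant subpopulation is not missed. The strain is a two-step daptomycin-selected derivative of MRSA N315ΔIP, stocked at –80°C in 40% glycerol.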
# Staphylococcus aureus [7] = assay: Antimicrobial activity against methicillin-resistant Staphylococcus aureus N315DeltaIP assessed as decreased membrane potential; format: functional, organism-based
# In short: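 Flow cytometry with DiOC2(3). Cells were grown to exponential phase (OD600 0.3) in MHB with 50 µg/ml calcium, then diluted 1:100 in kit buffer. GdCl3 was 200 µM final; CCCP-treated and heat-killed cells served as controls. TO-PRO-3 (500 nM) flagged damaged membranes. Dye at 30 µM, 4 min, room temperature. 10,000 cells per run, 488-nm excitation; red/green ratio of population mean fluorescence.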
molecule,measurement,setting,value
COLISTIN,MIC,Staphylococcus aureus [1],256 µg/mL
same,MIC,Staphylococcus aureus [2],192 µg/mL
same,MIC,Staphylococcus aureus [3],192 µg/mL
Cc1onc(-c2ccccc2)c1C(=O)N[C@@H]1C(=O)N2[C@@H]1SC(C)(C)[C@@H]2C(=O)O [OXACILLIN],MIC,Staphylococcus aureus [1],24 µg/mL
same,MIC,Staphylococcus aureus [2],> 256 µg/mL
same,MIC,Staphylococcus aureus [3],> 256 µg/mL
same,MIC,Staphylococcus aureus [4],192 µg/mL
CN[C@H](CC(C)C)C(=O)N[C@H]1C(=O)N[C@@H](CC(N)=O)C(=O)N[C@H]2C(=O)N[C@H]3C(=O)N[C@H](C(=O)N[C@H](C(=O)O)c4cc(O)cc(O)c4-c4cc3ccc4O)[C@H](O)c3ccc(c(Cl)c3)Oc3cc2cc(c3O[C@@H]2O[C@H](CO)[C@@H](O)[C@H](O)[C@H]2O[C@H]2C[C@](C)(N)[C@H](O)[C@H](C)O2)Oc2ccc(cc2Cl)[C@H]1O [VANCOMYCIN],MIC,Staphylococcus aureus [1],0.75 µg/mL
same,MIC,Staphylococcus aureus [2],3 µg/mL
CCCCCCCCCC(=O)N[C@@H](Cc1c[nH]c2ccccc12)C(=O)N[C@H](CC(N)=O)C(=O)N[C@@H](CC(=O)O)C(=O)N[C@@H]1C(=O)NCC(=O)N[C@@H](CCCN)C(=O)N[C@@H](CC(=O)O)C(=O)N[C@H](C)C(=O)N[C@@H](CC(=O)O)C(=O)NCC(=O)N[C@H](CO)C(=O)N[C@@H]([C@H](C)CC(=O)O)C(=O)N[C@@H](CC(=O)c2ccccc2N)C(=O)O[C@@H]1C,MIC,Staphylococcus aureus [1],0.5 µg/mL
same,MIC,Staphylococcus aureus [5],0.5 µg/mL
same,MIC,Staphylococcus aureus [2],3 µg/mL
same,MIC,Staphylococcus aureus [6],3 µg/mL
same,MIC,Staphylococcus aureus [3],1 µg/mL
same,Activity,Staphylococcus aureus [7],Active
C[C@@H](O)[C@H]1C(=O)N2C(C(=O)O)=C(SCCNC=N)C[C@H]12 [IMIPENEM ANHYDROUS],MIC,Staphylococcus aureus [1],2 µg/mL
same,MIC,Staphylococcus aureus [2],> 32 µg/mL
same,MIC,Staphylococcus aureus [3],> 32 µg/mL
same,MIC,Staphylococcus aureus [4],3 µg/mL
C[C@@H]1O[C@@H]1P(=O)(O)O [FOSFOMYCIN],MIC,Staphylococcus aureus [1],12 µg/mL
same,MIC,Staphylococcus aureus [2],0.5 µg/mL
same,MIC,Staphylococcus aureus [3],2 µg/mL
